Data reported in ChEMBL document CHEMBL4330179, “De Novo Discovery of Nonstandard Macrocyclic Peptides as Noncompetitive Inhibitors of the Zika Virus NS2B-NS3 Protease” (ACS Med Chem Lett, 2019).
Active and inactive are the calls of the source. Positions of bridges follow the written chain, without caps; N, C: chain ends. Non-standard residues stand in square brackets, D forms with d. Residues, ends and D or L forms follow the SMILES beside them. NMeY = CN[C@@H](Cc1ccc(O)cc1)C(=O)O; NMeF = CN[C@@H](Cc1ccccc1)C(=O)O; NMeS = CN[C@@H](CO)C(=O)O; Sar = CNCC(=O)O

How the values were obtained:
Nonstructural protein 3 [1] = molecular target: T1, Nonstructural protein 3 (Zika virus, UniProt A0A024AXB9); assay: Binding affinity to C-terminal His6-tagged linked Zika virus NS2B-NS3 protease domain by SPR analysis
T1 sequence (A0A024AXB9 whole entry, the tested form may be a part): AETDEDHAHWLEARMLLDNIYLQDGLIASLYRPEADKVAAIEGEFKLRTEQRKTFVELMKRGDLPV
Summary of the method: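 Dissociation constants measured by surface plasmon resonance, with the linked Zika NS2B-NS3 protease (gZiPro) immobilized on the chip.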

Genome polyprotein [2] = molecular target: Genome polyprotein (dengue virus type 2, UniProt P29990); assay: Inhibition of C-terminal His6-tagged linked Dengue virus serotype 2 NS2B-NS3 protease domain expressed in Escherichia coli Bl21(DE3) preincubated for 15 mins followed by Abz-Nle-Lys-Arg-Arg-Ser-3-(NO2)Tyr substrate addition and measured for 15 mins by fluorescence method
Genome polyprotein (dengue virus type 2, UniProt P29990), sequence (P29990 1346-1475 limits assumed): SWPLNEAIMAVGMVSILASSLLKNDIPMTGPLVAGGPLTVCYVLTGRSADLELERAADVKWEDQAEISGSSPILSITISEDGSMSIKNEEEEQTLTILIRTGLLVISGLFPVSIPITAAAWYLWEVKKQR
Genome polyprotein (dengue virus type 2, UniProt P29990), sequence (P29990 1476-2093 limits assumed): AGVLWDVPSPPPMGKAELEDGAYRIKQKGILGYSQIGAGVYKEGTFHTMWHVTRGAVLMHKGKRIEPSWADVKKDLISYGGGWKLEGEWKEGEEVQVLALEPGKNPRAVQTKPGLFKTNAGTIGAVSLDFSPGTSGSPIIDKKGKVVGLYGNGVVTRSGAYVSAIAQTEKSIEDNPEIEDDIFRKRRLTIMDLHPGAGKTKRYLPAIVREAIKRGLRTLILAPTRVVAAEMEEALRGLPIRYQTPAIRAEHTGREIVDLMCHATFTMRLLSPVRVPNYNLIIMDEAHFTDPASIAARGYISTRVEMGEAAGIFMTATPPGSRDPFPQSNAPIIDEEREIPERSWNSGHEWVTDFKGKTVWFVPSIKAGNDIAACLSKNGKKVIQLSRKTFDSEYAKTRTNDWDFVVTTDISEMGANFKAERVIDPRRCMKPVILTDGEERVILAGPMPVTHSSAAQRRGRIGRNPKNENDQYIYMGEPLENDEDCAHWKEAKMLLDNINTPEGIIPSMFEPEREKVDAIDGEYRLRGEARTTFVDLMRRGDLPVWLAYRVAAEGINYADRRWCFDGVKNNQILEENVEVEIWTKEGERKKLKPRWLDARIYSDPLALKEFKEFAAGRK
Summary of the method: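 DENV-2 NS2B-NS3 protease used at 100 nM against the FRET substrate Abz-Nle-Lys-Arg-Arg-Ser-3-(NO2)Tyr. IC50 values were calculated for a substrate concentration of 50 μM.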

Genome polyprotein [3] = molecular target: Genome polyprotein (West Nile virus, UniProt P06935); assay: Inhibition of C-terminal His6-tagged linked West Nile virus NS2B-NS3 protease domain expressed in Escherichia coli Bl21(DE3) preincubated for 15 mins followed by AbzGly-Leu-Lys-Arg-Gly-Gly-3-(NO2)Tyr substrate addition and measured for 15 mins by fluorescence method
Genome polyprotein (West Nile virus, UniProt P06935), sequence (P06935 1371-1501 limits assumed): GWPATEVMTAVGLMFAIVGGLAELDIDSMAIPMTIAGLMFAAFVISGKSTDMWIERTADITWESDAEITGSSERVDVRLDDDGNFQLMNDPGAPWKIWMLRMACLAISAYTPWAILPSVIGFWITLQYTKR
Genome polyprotein (West Nile virus, UniProt P06935), sequence (P06935 1502-2120 limits assumed): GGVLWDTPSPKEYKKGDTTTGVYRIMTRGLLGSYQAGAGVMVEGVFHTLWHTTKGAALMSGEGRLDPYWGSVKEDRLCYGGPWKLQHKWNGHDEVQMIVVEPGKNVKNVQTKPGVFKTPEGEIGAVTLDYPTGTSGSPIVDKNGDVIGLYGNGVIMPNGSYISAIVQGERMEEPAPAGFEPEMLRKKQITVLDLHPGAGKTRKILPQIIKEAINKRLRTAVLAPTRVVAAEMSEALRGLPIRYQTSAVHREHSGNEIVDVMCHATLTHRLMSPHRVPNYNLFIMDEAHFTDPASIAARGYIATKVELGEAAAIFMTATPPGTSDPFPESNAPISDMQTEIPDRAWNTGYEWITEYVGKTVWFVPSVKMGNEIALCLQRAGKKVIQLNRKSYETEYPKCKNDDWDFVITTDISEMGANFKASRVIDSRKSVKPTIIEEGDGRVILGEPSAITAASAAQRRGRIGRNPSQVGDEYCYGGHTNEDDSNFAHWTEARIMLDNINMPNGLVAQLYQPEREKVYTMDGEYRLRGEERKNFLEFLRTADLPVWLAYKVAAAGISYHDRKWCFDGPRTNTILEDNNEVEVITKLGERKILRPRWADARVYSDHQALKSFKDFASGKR
Summary of the method: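 West Nile virus NS2B-NS3 protease at 150 nM with internally quenched substrate Abz-Gly-Leu-Lys-Arg-Gly-Gly-3-(NO2)Tyr. IC50 is calculated for 50 μM substrate.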

Nonstructural protein 3 [4] = molecular target: T1, Nonstructural protein 3; assay: Inhibition of C-terminal His6-tagged unlinked Zika virus NS2B-NS3 protease domain expressed in Escherichia coli Bl21(DE3) using Bz-Nle-Lys-Lys-Arg-AMC as substrate after 30 mins by fluorophotometric method
Summary of the method: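 Unlinked Zika NS2B-NS3 protease at 0.5 nM with Bz-Nle-Lys-Lys-Arg-AMC substrate.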

Nonstructural protein 3 [5] = molecular target: T1, Nonstructural protein 3; assay: Non-competitive inhibition of C-terminal His6-tagged linked Zika virus NS2B-NS3 protease domain expressed in Escherichia coli Bl21(DE3) using Bz-Nle-Lys-Lys-Arg-AMC as substrate after 30 mins by Cornish-Bowden plot analysis
Summary of the method: (§1)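 Fluorogenic substrate Bz-Nle-Lys-Lys-Arg-AMC against linked gZiPro, run at four substrate concentrations across a range of inhibitor concentrations. Ki comes from nonlinear least-squares fits to a noncompetitive inhibition model, and the mode is checked on Cornish–Bowden plots.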

Nonstructural protein 3 [6] = molecular target: T1, Nonstructural protein 3; assay: Inhibition of C-terminal His6-tagged linked Zika virus NS2B-NS3 protease domain expressed in Escherichia coli Bl21(DE3) using Bz-Nle-Lys-Lys-Arg-AMC as substrate after 30 mins by fluorophotometric method; summary of the method: as §1
[7] = molecular target: T2, Nonstructural protein 3 (Zika virus) (UniProt A0A024AXB9); assay: Competitive inhibition of C-terminal His6-tagged linked Zika virus NS2B-NS3 protease domain expressed in Escherichia coli Bl21(DE3) using Bz-Nle-Lys-Lys-Arg-AMC as substrate after 30 mins by Cornish-Bowden plot analysis
T2 sequence (A0A024AXB9 as listed by the source): as the sequence (A0A024AXB9 whole entry, the tested form may be a part) above

[8] = Selectivity index, ratio of IC50 for C-terminal His6-tagged linked Dengue virus serotype 2 NS2B-NS3 protease domain expressed in Escherichia coli Bl21(DE3) to Ki for non-competitive inhibition of C-terminal His6-tagged linked Zika virus NS2B-NS3 protease domain expressed in Escherichia coli Bl21(DE3)
[9] = Selectivity index, ratio of IC50 for C-terminal His6-tagged linked West Nile virus NS2B-NS3 protease domain expressed in Escherichia coli Bl21(DE3) to Ki for non-competitive inhibition of C-terminal His6-tagged linked Zika virus NS2B-NS3 protease domain expressed in Escherichia coli Bl21(DE3)
Huh-7 = assay: Cytotoxicity against human HuH7 cells assessed as reduction in cell viability up to 12.5 uM after 24 to 48 hrs by CellTiter-Blue assay; format: cell-based
Summary of the method: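 Huh-7 cells exposed to compounds for 24 h and 48 h. Metabolic activity is read as % reduction relative to nontreated cells, with 80% viability used as the cutoff.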

Trypsin (Homo sapiens) = Trypsin (Homo sapiens) (UniProt P07477+P07478+P35030); assay: Inhibition of trypsin (unknown origin) at 25 uM using Boc-Val-Pro-Arg-AMC as substrate preincubated for 15 mins followed by substrate addition and measured for 10 mins by fluorescence assay; format: protein assay
Summary of the method: (§2)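 Serine protease counter-screens (thrombin, trypsin), tested up to a highest concentration of 25 or 50 μM.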

[10] = molecular target: Prothrombin (Homo sapiens) (UniProt P00734); assay: Inhibition of thrombin (unknown origin) at 25 uM using Boc-Val-Pro-Arg-AMC as substrate preincubated for 15 mins followed by substrate addition and measured for 10 mins by fluorescence assay; summary of the method: as §2
[11] = molecular target: T2, Nonstructural protein 3 (Zika virus); assay: Inhibition of C-terminal His6-tagged unlinked Zika virus NS2B-NS3 protease domain expressed in Escherichia coli Bl21(DE3) at 200 to 400 nM using Bz-Nle-Lys-Lys-Arg-AMC as substrate after 30 mins in presence of cn-716 by fluorophotometric method

Row | SMILES | Kd (Nonstructural protein 3 [1]) [nM] | IC50 (Genome polyprotein [2]) [nM] | IC50 (Genome polyprotein [3]) [nM] | IC50 (Nonstructural protein 3 [4]) [nM] | Ki (Nonstructural protein 3 [5]) [nM] | IC50 (Nonstructural protein 3 [6]) [nM] | inhibition [7] | Selectivity Index [8] | Selectivity Index [9] | Activity (Huh-7) | inhibition (Trypsin (Homo sapiens)) | inhibition [10] | inhibition [11]
1 | CC[C@H](C)[C@@H]1NC(=O)[C@H](C)NC(=O)[C@@H](Cc2ccc(O)cc2)NC(=O)CSC[C@@H](C(N)=O)NC(=O)[C@H](CC(N)=O)NC(=O)[C@H](CC(C)C)N(C)C(=O)[C@H](Cc2ccc(O)cc2)NC(=O)[C@H](CCCCN)NC(=O)[C@H](CC(N)=O)NC(=O)[C@H](Cc2ccc(O)cc2)NC(=O)[C@H](Cc2ccc(OC)cc2)N(C)C(=O)[C@H]([C@@H](C)CC)NC1=O | 168 | > 20000 | > 20000 | 3200 | 3500 | 7100 | inactive |  |  |  |  |  | 
2 | CC(C)C[C@@H]1NC(=O)[C@H]([C@@H](C)O)NC(=O)[C@H](Cc2ccc(O)cc2)NC(=O)CSC[C@@H](C(N)=O)NC(=O)[C@H](Cc2ccccc2)NC(=O)[C@H](Cc2ccccc2)NC(=O)[C@H]([C@@H](C)O)NC(=O)CN(C)C(=O)[C@H](CC(N)=O)NC(=O)[C@H](Cc2cnc[nH]2)NC(=O)[C@H](Cc2ccccc2)NC(=O)[C@@H]2CCCN2C1=O ({CH2CO}-YTLPFHN[Sar]TFFC-NH2; thioether N-12) | 5 | > 20000 | > 20000 | ≥ 50000 | > 100000 |  | inactive |  |  |  |  |  | 
3 | COc1ccc(C[C@H]2C(=O)N[C@@H](Cc3ccccc3)C(=O)N[C@H](C(N)=O)CSCC(=O)N[C@@H](Cc3ccc(O)cc3)C(=O)N[C@@H]([C@@H](C)O)C(=O)N[C@@H](CC(N)=O)C(=O)N[C@@H](Cc3ccccc3)C(=O)N[C@@H](Cc3ccc(O)cc3)C(=O)N[C@@H](CC(C)C)C(=O)N[C@@H](Cc3ccc(O)cc3)C(=O)N3CCC[C@H]3C(=O)N[C@@H](Cc3ccc(O)cc3)C(=O)N2C)cc1 ({CH2CO}-YTNFYLYPY[NMeY](Me)FC-NH2; thioether N-12) | 8 | > 20000 | > 20000 | 2200 | 2000 | 3300 | inactive | > 10 | > 10 |  |  |  | 
4 | CC[C@H](C)[C@@H]1NC(=O)[C@H](CC(N)=O)NC(=O)[C@H](C(C)C)NC(=O)[C@H](CC(C)C)NC(=O)[C@H]([C@@H](C)O)NC(=O)[C@H](CC(N)=O)NC(=O)[C@H](Cc2ccc(OC)cc2)N(C)C(=O)[C@H]([C@@H](C)CC)NC(=O)[C@H](CCCCN)NC(=O)[C@H](Cc2c[nH]c3ccccc23)NC(=O)[C@H](Cc2ccc(O)cc2)NC(=O)CSC[C@@H](C(N)=O)NC1=O ({CH2CO}-YWKI[NMeY](Me)NTLVNIC-NH2; thioether N-12) | 20 | > 10000 | > 10000 | 1500 | 800 | 1320 | inactive | 4 | 9 | Non-Toxic | inactive | inactive | 
5 | COc1ccc(C[C@H]2C(=O)N[C@@H](CCCCN)C(=O)N(C)[C@@H](Cc3ccccc3)C(=O)N[C@@H](CCCCN)C(=O)N(C)[C@@H](CO)C(=O)N(C)[C@@H](Cc3ccc(OC)cc3)C(=O)N[C@@H](CCCCN)C(=O)N(C)[C@@H](Cc3ccc(OC)cc3)C(=O)N(C)[C@@H](Cc3ccc(OC)cc3)C(=O)N[C@@H](CCCCN)C(=O)N[C@H](C(N)=O)CSCC(=O)N[C@@H](Cc3ccc(O)cc3)C(=O)N2C)cc1 ({CH2CO}-Y[NMeY](Me)K[NMeF]K[NMeS][NMeY](Me)K[NMeY](Me)[NMeY](Me)KC-NH2; thioether N-12) | 9 | 1700 | 3900 | 250 | 440 | 620 | inactive | > 10 | > 10 | Non-Toxic | inactive | inactive | Active
6 | CC[C@H](C)[C@@H]1NC(=O)CN(C)C(=O)[C@H](Cc2ccc(O)cc2)NC(=O)CSC[C@@H](C(N)=O)NC(=O)[C@@H]2CCCN2C(=O)[C@H]([C@@H](C)CC)NC(=O)[C@H](Cc2ccc(OC)cc2)N(C)C(=O)[C@H](Cc2ccc(OC)cc2)N(C)C(=O)[C@H](CC(N)=O)NC(=O)[C@H](Cc2ccc(O)cc2)NC(=O)[C@H](CCCCN)NC(=O)[C@H](C)NC1=O ({CH2CO}-Y[Sar]IAKYN[NMeY](Me)[NMeY](Me)IPC-NH2; thioether N-12) | 9 | ≥ 20000 | ≥ 20000 | 4600 | 20400 | 16500 | inactive |  |  |  |  |  | 
